Data: ChEMBL document CHEMBL1147382, “Cytotoxic constituents from Hyptis verticillata” (J Nat Prod, 1993)
In brackets after ≈: the same amount, converted by molar mass. Activity calls are given as the source filed them. The rule behind the calls is not given here.

Columns and labels:
[1] = Antimitotic activity in rat ASK cells assessed as reversal of astrocyte formation at 100 ug/mL; assay type: functional
Summary of the method: (§1)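 Cultured rat glioma (ASK) cells were used, following Swanson et al. The antimitotic read-out was the dose giving 100% reversal of astrocyte conversion. Pure lignans were tested across a range of concentrations.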

LNCaP = assay: Cytotoxicity against human LNCAP cells; assay type: functional; details: read-out: ED50 (the source's name)
Lu1 = assay: Cytotoxicity against human Lu1 cells; assay type: functional; details: read-out: ED50 (the source's name)
[2] = Antimitotic activity in rat ASK cells assessed as reversal of astrocyte formation at 0.032 ug/mL; assay type: functional; summary of the method: as §1
[3] = Toxicity in brine shrimp; assay type: organism-based; details: artemia, in vivo
[4] = Cytotoxicity against human KBV1 cells; assay type: functional; details: KB-V1, read-out: ED50 (the source's name)
P388 = assay: Cytotoxicity in mouse P388 cells; assay type: functional; details: read-out: ED50 (the source's name)
[5] = Antimitotic activity in rat ASK cells assessed as reversal of astrocyte formation at 0.0064 ug/mL; assay type: functional; summary of the method: as §1
A-431 = assay: Cytotoxicity against human A431 cells; assay type: functional; details: read-out: ED50 (the source's name)
KB = assay: Cytotoxicity against human KB cells; assay type: functional; details: read-out: ED50 (the source's name)
ZR-75-1 = assay: Cytotoxicity against human ZR-75-1 cells; assay type: functional; details: read-out: ED50 (the source's name)
[6] = Cytotoxicity against human U373 cells; assay type: functional, U-373MG ATCC; details: U373 MG, read-out: ED50 (the source's name)
[7] = Antimitotic activity in rat ASK cells assessed as reversal of astrocyte formation at 20 ug/mL; assay type: functional; summary of the method: as §1
[8] = Antimitotic activity in rat ASK cells assessed as reversal of astrocyte formation at 0.8 ug/mL; assay type: functional; summary of the method: as §1
HT = assay: Cytotoxicity against human HT cells; assay type: functional; details: read-out: ED50 (the source's name)
[9] = Antimitotic activity in rat ASK cells assessed as reversal of astrocyte formation at 0.16 ug/mL; assay type: functional; summary of the method: as §1
[10] = Cytotoxicity against human BC1 cells; assay type: functional; details: read-out: ED50 (the source's name)
[11] = Antimitotic activity in rat ASK cells assessed as reversal of astrocyte formation at 4 ug/mL; assay type: functional; summary of the method: as §1
Col2 = assay: Cytotoxicity against human Col2 cells; assay type: functional; details: read-out: ED50 (the source's name)
Candida albicans = assay: Antimicrobial activity against Candida albicans ATCC 10231 at 0.2 to 1 ug/ml; assay type: functional, organism-based
[12] = Antimitotic activity in rat ASK cells assessed as reversal of astrocyte formation at 0.00128 ug/mL; assay type: functional
Summary of the method: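 Cultured rat glioma (ASK) cells, run essentially by a previously published astrocyte-formation procedure. Antimitotic potential is scored as the dose needed to give 100% reversal of astrocyte conversion.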

SMILES	Activity [1] [%]	EC50 (LNCaP) [µg/mL]	EC50 (Lu1) [µg/mL]	Activity [2] [%]	LC50 [3] [µg/mL]	EC50 [4] [µg/mL]	EC50 (P388) [µg/mL]	Activity [5] [%]	EC50 (A-431) [µg/mL]	EC50 (KB) [µg/mL]	EC50 (ZR-75-1) [µg/mL]	EC50 [6] [µg/mL]	Activity [7] [%]	Activity [8] [%]	EC50 (HT) [µg/mL]	Activity [9] [%]	EC50 [10] [µg/mL]	Activity [11] [%]	EC50 (Col2) [µg/mL]	further results
COc1cc(-c2c3c(c(O)c4c(OC)c5c(cc24)OCO5)COC3=O)cc(OC)c1OC	100	11.6 (≈ 26.3 µM)	11.7 (≈ 26.6 µM)	0	> 500	8.7 (≈ 19.8 µM)	4 (≈ 9.08 µM)	0	6.2 (≈ 14.1 µM)	6 (≈ 13.6 µM)	> 20	16.3 (≈ 37 µM)	100	0	15.6 (≈ 35.4 µM)	0	7.6 (≈ 17.3 µM)	0	12.8 (≈ 29.1 µM)	
COc1cc(-c2c3c(cc4c(OC)c5c(cc24)OCO5)COC3=O)cc(OC)c1OC	100	3.2 (≈ 7.54 µM)	4.3 (≈ 10.1 µM)	0	435 (≈ 1020 µM)	4.2 (≈ 9.9 µM)	1.8 (≈ 4.24 µM)	0	> 20	2.2 (≈ 5.18 µM)	> 20	5.9 (≈ 13.9 µM)	100	0	3.4 (≈ 8.01 µM)	0	2.9 (≈ 6.83 µM)	100	3.2 (≈ 7.54 µM)	
COc1cc(C[C@H]2C(=O)OC[C@@H]2Cc2ccc3c(c2)OCO3)cc(OC)c1OC	100	0.16 (≈ 0.4 µM)	0.1 (≈ 0.25 µM)	0	2.8 (≈ 6.99 µM)	0.06 (≈ 0.15 µM)	0.4 (≈ 0.999 µM)	0	> 20	0.08 (≈ 0.2 µM)	0.5 (≈ 1.25 µM)	0.3 (≈ 0.749 µM)	100	100	0.07 (≈ 0.175 µM)	100	0.05 (≈ 0.125 µM)	100	0.08 (≈ 0.2 µM)	Activity (Candida albicans): Active
COc1cc([C@@H]2c3cc4c(cc3C[C@H]3COC(=O)[C@@H]32)OCO4)cc(OC)c1O [4'-DEMETHYLDEOXYPODOPHYLLOTOXIN]	100	0.02 (≈ 0.052 µM)	0.03 (≈ 0.078 µM)	100	0.2 (≈ 0.52 µM)	0.02 (≈ 0.052 µM)	0.005 (≈ 0.013 µM)	0	0.08 (≈ 0.208 µM)	0.01 (≈ 0.026 µM)	2.1 (≈ 5.46 µM)	0.1 (≈ 0.26 µM)	100	100	0.01 (≈ 0.026 µM)	100	0.01 (≈ 0.026 µM)	100	0.03 (≈ 0.078 µM)	Activity (Candida albicans): Active
COc1cc2c(c(OC)c1OC)-c1ccc(OC)c(=O)cc1[C@@H](NC(C)=O)CC2 [COLCHICINE]	100			0				0					100	70		0		100		Activity [12]: 0%
COc1cc(-c2c3c(c(O)c4cc5c(cc24)OCO5)COC3=O)cc(OC)c1OC [DEHYDROPODOPHYLLOTOXIN]	100	11.7 (≈ 28.5 µM)	10.6 (≈ 25.8 µM)	0	255 (≈ 621 µM)	13 (≈ 31.7 µM)	> 5	0	> 20	5 (≈ 12.2 µM)	> 20	> 20	100	0	9.7 (≈ 23.6 µM)	0	15.2 (≈ 37 µM)	0	8.9 (≈ 21.7 µM)	
COc1cc(-c2c3c(cc4cc5c(cc24)OCO5)COC3=O)cc(OC)c1OC [DEOXYDEHYDROPODOPHYLLOTOXIN]	100	11.6 (≈ 29.4 µM)	18.8 (≈ 47.7 µM)		> 500	> 20	> 5		6.2 (≈ 15.7 µM)	11.4 (≈ 28.9 µM)	> 20	> 20	0	0	> 20		> 20	0	16.7 (≈ 42.3 µM)	
COc1cc([C@@H]2c3cc4c(cc3C[C@H]3COC(=O)[C@H]32)OCO4)cc(OC)c1OC [DEOXYPICROPODOPHYLLIN]	100	0.2 (≈ 0.502 µM)	0.09 (≈ 0.226 µM)	0	142 (≈ 355 µM)	0.7 (≈ 1.76 µM)	0.1 (≈ 0.251 µM)	0	> 20	0.1 (≈ 0.251 µM)	0.6 (≈ 1.51 µM)	0.1 (≈ 0.251 µM)	100	100	0.2 (≈ 0.502 µM)	0	2.1 (≈ 5.27 µM)	100	0.3 (≈ 0.753 µM)	
COc1cc([C@@H]2c3cc4c(cc3C[C@H]3COC(=O)[C@@H]32)OCO4)cc(OC)c1OC [DESOXYPODOPHYLLOTOXIN]	100	0.01 (≈ 0.0251 µM)	0.002 (≈ 0.00502 µM)	100		0.06 (≈ 0.151 µM)	0.002 (≈ 0.00502 µM)	0	4.3 (≈ 10.8 µM)	0.05 (≈ 0.125 µM)	2 (≈ 5.02 µM)	0.001 (≈ 0.00251 µM)	100	100	0.003 (≈ 0.00753 µM)	100	0.001 (≈ 0.00251 µM)	100	0.01 (≈ 0.0251 µM)	
COc1cc([C@@H]2c3cc4c(cc3C[C@@H]3COC(=O)[C@H]32)OCO4)cc(OC)c1OC [ISODEOXYPODOPHYLLOTOXIN]	100	12 (≈ 30.1 µM)	15.9 (≈ 39.9 µM)	0	> 500	11.5 (≈ 28.9 µM)	> 20	0	6.2 (≈ 15.6 µM)	6.7 (≈ 16.8 µM)	13.2 (≈ 33.1 µM)	2.9 (≈ 7.28 µM)	100	0	10.7 (≈ 26.9 µM)	0	17.5 (≈ 43.9 µM)	0	8.9 (≈ 22.3 µM)	
COc1cc2cc(c1Cl)N(C)C(=O)C[C@H](OC(=O)[C@H](C)N(C)C(C)=O)[C@]1(C)O[C@H]1[C@H](C)[C@@H]1C[C@@](O)(NC(=O)O1)[C@H](OC)/C=C/C=C(\C)C2 [MAYTANSINE]	100			100				100					100	100		100		100		Activity [12]: 0%
COc1cc([C@@H]2c3cc4c(cc3[C@H](O)[C@H]3COC(=O)[C@H]23)OCO4)cc(OC)c1OC [PODOFILOX]	100	0.04 (≈ 0.0965 µM)	0.008 (≈ 0.0193 µM)	100	0.2 (≈ 0.483 µM)	0.06 (≈ 0.145 µM)	0.003 (≈ 0.00724 µM)	0	0.03 (≈ 0.0724 µM)	0.08 (≈ 0.193 µM)	0.4 (≈ 0.965 µM)	0.004 (≈ 0.00965 µM)	100	100	0.003 (≈ 0.00724 µM)	100	0.03 (≈ 0.0724 µM)	100	0.005 (≈ 0.0121 µM)	
CC[C@]1(O)C[C@@H]2CN(CCc3c([nH]c4ccccc34)[C@@](C(=O)OC)(c3cc4c(cc3OC)N(C)[C@H]3[C@@](O)(C(=O)OC)[C@H](OC(C)=O)[C@]5(CC)C=CCN6CC[C@]43[C@@H]65)C2)C1 [VINBLASTINE]	100			100				0					100	100		100		100		Activity [12]: 0%
CC[C@]1(O)C[C@H]2CN(CCc3c([nH]c4ccccc34)[C@@](C(=O)OC)(c3cc4c(cc3OC)N(C=O)[C@H]3[C@@](O)(C(=O)OC)[C@H](OC(C)=O)[C@]5(CC)C=CCN6CC[C@]43[C@@H]65)C2)C1 [VINCRISTINE]	100			0				0					100	100		100		100		Activity [12]: 0%
